Measurements taken from publication PMC4355043 (Bioorganic & medicinal chemistry letters, 2014).

Key:
Type in all cases: cell-based
[1] = tested on: amphotropic murine leukemia virus (AMLV) Env pseudotyped HIV-1 virus; conditions: result in words
[2] = tested on: HIV-1 94US_33931 N (subtype B); conditions: isolate 94US_33931 N
Summary of the method: (§1)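 Primary human PBMCs infected with fully infectious isolates from HIV-1 subtypes A, B, C and D, plus one HIV-2 isolate, to measure inhibition of viral replication. Toxicity to the same PBMCs was assessed concomitantly with an MTS assay. IC50 is the half-maximal inhibitory concentration and TC50 the half-maximal toxic concentration. Antiviral index is calculated as TC50/IC50.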

[3] = tested on: HIV-1 91US004 (subtype B); experiment: replication of fully infectious virus in primary human PBMCs, isolate 91US004; conditions: isolate 91US004, subtype B
Summary of the method: as §1

[4] = tested on: HIV-2CDC310319; experiment: replication of fully infectious virus in primary human PBMCs, HIV-2 isolate; conditions: result in words
Summary of the method: as §1

[5] = tested on: HIV-1 92UG037 (subtype A); experiment: replication of fully infectious virus in primary human PBMCs, isolate 92UG037; conditions: isolate 92UG037, subtype A
[6] = tested on: HIV-1 98US_MSC5016 (subtype C); conditions: isolate 98US_MSC5016, subtype C
[7] = tested on: HIV-1 99UG_A07412M1 (subtype D); conditions: isolate 99UG_A07412M1, subtype D
Summary of the method: as §1

[8] = tested on: primary human peripheral blood mononuclear cells (PBMCs); experiment: toxicity to PBMCs using an MTS assay; conditions: run concomitantly with each isolate
Summary of the method: as §1

Compound	inhibition of AMLV-pseudotyped HIV-1 (specificity) [1]	Antiviral index (TC50/IC50) [2]	Antiviral index (TC50/IC50) [3]	effect on the replication of an HIV-2 isolate [4]	Antiviral index (TC50/IC50) [5]	Antiviral index (TC50/IC50) [6]	Antiviral index (TC50/IC50) [7]	C50 (half-maximal toxic concentration) [8] [MM]
COc1ncc(OC)c2c(C(=O)C(=O)N3CC4CN(C(=O)c5ccccc5)CC4C3)c[nH]c12 (stereo not drawn) [SC08]	no inhibition							
COc1cnc(-n2cnc(C)n2)c2[nH]cc(C(=O)C(=O)N3CC4CN(C(=O)C5=CCCCC5)CC4C3)c12 (stereo not drawn) [SC26]		> 166,666	>513	no effect	>3.97	>25.6	>204	>100
COc1cnc(Cl)c2[nH]cc(C(=O)C(=O)N3CC4CN(C(=O)c5ccccc5)CC4C3)c12 (stereo not drawn) [SC07]	no inhibition							
